Reference: ChEMBL document CHEMBL1250501, “Anti-tubercular agents. Part 5: synthesis and biological evaluation of benzothiadiazine 1,1-dioxide based congeners” (Eur J Med Chem, 2010)
≈ marks a conversion by molar mass, not a printed value. Calls of active or inactive are those of the source. No cut-off for these calls is given here.

Assays:
Assay type in all cases: functional
Klebsiella pneumoniae [1] = test: Antibacterial activity against Klebsiella pneumoniae at 100 ug/ml after 18 hrs by cup plate method; conditions: read-out: DIZ
In short: (§1)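 Agar well diffusion on Mueller-Hinton agar. Inoculum was adjusted to a 0.5 McFarland standard (about […] × 10⁸ CFU/mL) and swabbed over the plate three times, rotating about 60° each time, then the rim was swabbed. Compounds in DMSO went into duplicate 6 mm wells. Plates were incubated at 37 °C for 18 h and inhibition zone diameter read to the nearest mm. DMSO negative control; streptomycin and ciprofloxacin positive controls.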

Bacillus subtilis [2] = test: Antibacterial activity against Bacillus subtilis at 50 ug/ml after 18 hrs by cup plate method; in short: as §1
[3] = system: Staphylococcus epidermidis; test: Antibacterial activity against Staphylococcus epidermidis at 100 ug/ml after 18 hrs by cup plate method; conditions: read-out: DIZ; in short: as §1
Pseudomonas aeruginosa [4] = test: Antibacterial activity against Pseudomonas aeruginosa at 100 ug/ml after 18 hrs by cup plate method; conditions: read-out: DIZ; in short: as §1
[5] = system: Mycobacterium tuberculosis; test: Antimycobacterial activity against Mycobacterium tuberculosis H37Rv after 3 to 4 weeks by broth microdilution assay
In short: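 MIC by broth microdilution on compounds active in a single-concentration primary screen. Plates incubated 3–4 weeks at 37 °C in a CO₂ incubator. Wells read visually for absence of growth turbidity.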

Escherichia coli [6] = test: Antibacterial activity against Escherichia coli at 100 ug/ml after 18 hrs by cup plate method; conditions: read-out: DIZ; in short: as §1
Bacillus subtilis [7] = test: Antibacterial activity against Bacillus subtilis at 100 ug/ml after 18 hrs by cup plate method; conditions: read-out: DIZ; in short: as §1
Candida albicans [8] = test: Antifungal activity against Candida albicans MTCC 227 at 100 ug/ml after 48 hrs by cup plate method; conditions: MTCC 227, 48 h, read-out: IZ
In short: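 Agar well (cup plate) diffusion on potato dextrose agar 39 g/L, with compounds dissolved in DMSO. Plates were incubated at 28 ± 2 °C for 48 h and inhibition zones measured to the nearest mm. Three replicates per treatment. Amphotericin B positive control; solvent control included.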

Klebsiella pneumoniae [9] = test: Antibacterial activity against Klebsiella pneumoniae at 50 ug/ml after 18 hrs by cup plate method; in short: as §1
Candida albicans [10] = test: Antifungal activity against Candida albicans MTCC 227 at 50 ug/ml after 48 hrs by cup plate method
In short: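 Agar well (cup plate) diffusion on potato dextrose agar 39 g/L. Compounds dissolved in DMSO and loaded into 6 mm wells. Incubated at 28 ± 2 °C for 48 h. Inhibition zone diameter measured to the nearest millimetre, three replicates per treatment. DMSO solvent as negative control, amphotericin B as positive control.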

Pseudomonas aeruginosa [11] = test: Antibacterial activity against Pseudomonas aeruginosa at 50 ug/ml after 18 hrs by cup plate method; conditions: for zone of inhibition at 50 µg/mL: read-out: DIZ; in short: as §1
Staphylococcus aureus [12] = test: Antibacterial activity against Staphylococcus aureus at 50 ug/ml after 18 hrs by cup plate method; conditions: for zone of inhibition at 50 µg/mL: read-out: DIZ; in short: as §1
[13] = system: Staphylococcus epidermidis; test: Antibacterial activity against Staphylococcus epidermidis at 50 ug/ml after 18 hrs by cup plate method; conditions: for zone of inhibition at 50 µg/mL: read-out: DIZ; in short: as §1
Staphylococcus aureus [14] = test: Antibacterial activity against Staphylococcus aureus at 100 ug/ml after 18 hrs by cup plate method; conditions: read-out: DIZ; in short: as §1
Escherichia coli [15] = test: Antibacterial activity against Escherichia coli at 50 ug/ml after 18 hrs by cup plate method; conditions: for zone of inhibition at 50 µg/mL: read-out: DIZ; in short: as §1
Pseudomonas aeruginosa [16] = test: Antibacterial activity against Pseudomonas aeruginosa at 25 ug/ml after 18 hrs by cup plate method; conditions: read-out: DIZ; in short: as §1
Klebsiella pneumoniae [17] = test: Antibacterial activity against Klebsiella pneumoniae at 25 ug/ml after 18 hrs by cup plate method; conditions: read-out: DIZ; in short: as §1

Compound | zone of inhibition at 100 µg/mL (Klebsiella pneumoniae [1]) [mm] | diameter of the inhibition zone (DIZ) (Bacillus subtilis [2]) | zone of inhibition at 100 µg/mL [3] [mm] | zone of inhibition at 100 µg/mL (Pseudomonas aeruginosa [4]) [mm] | MIC [5] [µg/mL] | zone of inhibition at 100 µg/mL (Escherichia coli [6]) [mm] | zone of inhibition at 100 µg/mL (Bacillus subtilis [7]) [mm] | zone of inhibition at 100 µg/mL (Candida albicans [8]) [mm] | diameter of the inhibition zone (DIZ) (Klebsiella pneumoniae [9]) | inhibition zone (IZ) (Candida albicans [10]) | diameter of the inhibition zone (DIZ) (Pseudomonas aeruginosa [11]) | zone of inhibition at 50 µg/mL (Staphylococcus aureus [12]) [mm] | zone of inhibition at 50 µg/mL [13] [mm] | zone of inhibition at 100 µg/mL (Staphylococcus aureus [14]) [mm] | diameter of the inhibition zone (DIZ) (Escherichia coli [15]) | zone of inhibition at 50 µg/mL (Pseudomonas aeruginosa [11]) [mm] | zone of inhibition at 50 µg/mL (Escherichia coli [15]) [mm] | other results
CN1C(N2CCN(Cc3ccc([N+](=O)[O-])s3)CC2)=NS(=O)(=O)c2ccccc21 | 12 | inactive | 16 | 13 | > 16 | 16 | 18 | 17 | inactive | inactive | inactive | 10 | 14 | 12 | inactive |  |  | 
O=[N+]([O-])c1ccc(CN2CCN(C3=NS(=O)(=O)c4ccccc4N3c3ccccc3)CC2)s1 | 13 | inactive | 14 | 12 | > 16 | 16 | 14 | 12 | inactive | inactive | inactive | 9 |  | 12 | inactive |  |  | diameter of the inhibition zone (DIZ) [13]: inactive
O=[N+]([O-])c1ccc(CN2CCN(C3=NS(=O)(=O)c4ccccc4N3c3ccccc3)CC2)o1 | 15 | inactive | 20 | 15 | 2 (≈ 4.28 µM) | 20 | 19 | 11 | inactive | inactive |  | 14 | 15 | 15 |  | 10 | 14 | 
O=C(O)c1cn(C2CC2)c2cc(N3CCNCC3)c(F)cc2c1=O [CIPROFLOXACIN] |  |  |  |  |  |  |  |  |  | inactive |  | 26 | 34 |  |  | 30 | 38 | zone of inhibition at 25 µg/mL (Pseudomonas aeruginosa [16]): 40 mm; zone of inhibition at 50 µg/mL (Bacillus subtilis [2]; read-out: DIZ): 32 mm; zone of inhibition at 50 µg/mL (Klebsiella pneumoniae [9]; read-out: DIZ): 20 mm; zone of inhibition at 25 µg/mL (Klebsiella pneumoniae [17]): 21 mm
O=C(c1ccc([N+](=O)[O-])o1)N1CCN(C2=NS(=O)(=O)c3ccccc3N2c2ccccc2)CC1 | 11 | inactive | 17 | 16 | > 16 | 20 | 19 | 17 | inactive |  |  |  | 10 | 15 |  | 10 | 10 | zone of inhibition at 50 µg/mL (Candida albicans [10]; MTCC 227, 48 h, read-out: IZ): 10 mm; diameter of the inhibition zone (DIZ) (Staphylococcus aureus [12]): inactive
